Shown are actives, neighbours in structure and some others; about 2.5% of the full set was active somewhere.
NadD block: inhibitors of S. aureus NadD, primary screen, biochemical, colorimetric, uHTS | Nicotinate-nucleotide adenylyltransferase NadD (Staphylococcus aureus N315) | purified NadD enzyme, colorimetric absorbance read-out | inhibition, % at 20 µM | 0.78% of 360,000 active | AID 602399, 2012; in the data active = inhibition above about 26%
GRK2 inh: compounds blocking aptamer binding on GRK2 – biochemical, human GRK2, bead flow cytometry, HTS, primary screen. FAM-aptamer displacement from GRK2. inhibition of aptamer binding, % at 10 µM. 0.59% of 330,000 active;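 active = inhibition of aptamer binding above 40%, roughly 3 SD of noise, on plates passing a quality check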;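 note: median bead fluorescence of bound FAM aptamer so fluorescent compounds give negative values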
Beta2AR agonist: beta2AR agonists driving receptor internalization, primary screen, cell-based, FAP fluorogen, flow cytometry | 0.43% of 340,000 active | response, % (test concentration not listed) | Am2.2-beta2AR cells | Beta-2 adrenergic receptor (Homo sapiens), P07550;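 active = response above a set limit, near 3 SD of response in nonfluorescent compounds, cut at about 42% in these data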
ABHD5-PLIN5 inh: ABHD5-PLIN5 interaction inhibitors, primary screen, cell lysate, split luciferase complementation, luminescence | Perilipin-5 (Homo sapiens) + 1-acylglycerol-3-phosphate O-acyltransferase ABHD5 (Homo … | Split G. princeps luciferase complementation, 4 h | inhibition, % at 4 µM | 0.78% of 360,000 active;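 active = inhibition above the mean inhibition across every tested compound plus 3 SD, cut at about 22% in these data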;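 note: 0% = DMSO only wells and the 100% control is not disclosed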
Target sequence (Q00G26 whole entry, looked up): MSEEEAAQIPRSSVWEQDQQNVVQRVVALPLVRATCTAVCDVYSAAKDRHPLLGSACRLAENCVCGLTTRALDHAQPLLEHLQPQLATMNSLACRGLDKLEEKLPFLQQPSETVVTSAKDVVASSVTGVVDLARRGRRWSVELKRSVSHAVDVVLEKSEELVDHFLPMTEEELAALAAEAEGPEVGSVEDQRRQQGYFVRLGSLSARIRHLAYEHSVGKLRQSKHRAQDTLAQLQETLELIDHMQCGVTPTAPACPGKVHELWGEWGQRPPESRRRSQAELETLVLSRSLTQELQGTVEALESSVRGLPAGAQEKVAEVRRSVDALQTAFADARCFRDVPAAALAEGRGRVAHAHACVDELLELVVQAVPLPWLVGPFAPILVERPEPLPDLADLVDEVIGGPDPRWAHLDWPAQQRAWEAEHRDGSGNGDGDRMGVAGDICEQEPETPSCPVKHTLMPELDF
Target sequence (Q8WTS1 whole entry, looked up): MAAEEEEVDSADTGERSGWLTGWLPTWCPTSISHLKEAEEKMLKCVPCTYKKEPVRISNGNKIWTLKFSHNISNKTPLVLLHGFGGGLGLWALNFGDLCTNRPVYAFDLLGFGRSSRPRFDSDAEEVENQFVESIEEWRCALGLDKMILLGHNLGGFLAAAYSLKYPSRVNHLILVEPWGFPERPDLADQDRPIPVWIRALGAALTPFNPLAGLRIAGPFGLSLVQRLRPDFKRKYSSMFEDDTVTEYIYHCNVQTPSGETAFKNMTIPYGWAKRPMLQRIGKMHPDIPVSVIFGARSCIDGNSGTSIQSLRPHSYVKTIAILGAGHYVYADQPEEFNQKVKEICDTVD
SENP1 FRET inh: human SENP1 catalytic domain inhibitors, primary screen, biochemical, FRET, uHTS; recombinant SENP1 catalytic domain, CyPet-SUMO1-YPet FRET cleavage; inhibition, % at 10 µM; 0.21% of 360,000 active;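 active = inhibition at least 30% at 10 µM, raw YFP signal under a set limit, fluorescence ratio 0.5 to 1.5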;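 note: 0% = enzyme with DMSO and 100% = no enzyme wells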
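Compound: 10 µM single point, 0.5% DMSO; Test system: hSENP1 catalytic domain, recombinant; Timing: 50 min reaction at room temperature; Technique: FRET, CFP and YFP emission; Control set: no-enzyme wells low, DMSO-plus-enzyme wells high control.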
GRK2 CP1: GRK2 aptamer-displacing inhibitors, retest, confirmation, biochemical, cherry pick 1, bead flow cytometry. 4% of 2,000 active. shares compounds with GRK2 inh. bead-bound GRK2, FAM-aptamer displacement. aptamer displacement, % at 10 µM;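 active = aptamer displacement above 40%, near three times the noise of non-fluorescent compounds, on plates passing quality checks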;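 note: negative values mostly reflect intrinsic compound fluorescence rather than true enhancement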
Aptamer quench SP: counter-screen for GRK2 aptamer inhibitors: fluorescent aptamer quenchers; shares compounds with GRK2 inh; Carboxyfluorescein RNA aptamer on beads, flow cytometry quenching; active compounds read low; fluorescence response (% of DMSO), % at 10 µM; 2,000 tested, under 10 active;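 active = compounds that quench the bead-bound fluorescent RNA probe, cutting fluorescence to under half of the solvent control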;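 note: counterscreen run without GRK2 so only probe quenching by compound is measured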
GRK2 confirm 2: GRK2 aptamer-displacing inhibitors, hit retest, confirmation, biochemical, cherry pick 2, bead flow cytometry | shares compounds with GRK2 inh | bead-bound GRK2, FAM-aptamer displacement | inhibition of aptamer binding, % at 10 µM | 360 tested, under 10 active | AID 504782, 2011;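 active = inhibition of aptamer binding above 40%, about triple the noise seen with nonglowing compounds, on plates passing quality control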;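 note: negative values mostly come from compounds that fluoresce themselves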
FAM quench SP: aptamer fluorescence quenching in GRK2 counter-screen. 360 tested, under 10 active. shares compounds with GRK2 inh. fluorescence response vs DMSO, % at 10 µM. AID 588494. carboxyfluorescein RNA aptamer beads, flow cytometry quenching; active compounds read low;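 active = response vs DMSO under 50%, meaning signal dropped by over half, treated as fluorescence quencher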;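 note: labelled aptamer on streptavidin beads without GRK2 as a quench counter-screen; 100% = bead fluorescence of DMSO wells and lower means quenching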
Active calls of the source: *; · = no result given.

SMILES	NadD block	GRK2 inh	Beta2AR agonist	ABHD5-PLIN5 inh	SENP1 FRET inh	GRK2 CP1	Aptamer quench SP	others
Cc1ccc(-c2csc3ncn(CC#N)c(=O)c23)cc1C	11.2	86.0*	-0.3	2.3	-23.6	-1.1	92.6
CC(=O)CSc1nc2c(c(=O)[nH]c(=O)n2C)n1CCCc1ccccc1	-0.6	2.0	6.9	-4.5	-1.3	·	·
Cc1ccc(NC2=CC(=O)C(=O)c3ccccc32)cc1	6.5	3.0	4.7	-14.8	-0.2	·	·
COc1ccc(NC(=O)c2ccc(NC(=O)c3cccnc3)cc2)cc1	-0.9	·	·	1.8	-10.9	·	·
O=C(Nc1ccccn1)Nc1ccccc1[N+](=O)[O-]	-4.1	13.0	-8.7	-7.0	1.3	0.3	102.9
CCOc1ccc(S(=O)(=O)NCCC(=O)NCc2cccnc2)cc1	-3.0	1.0	0.9	4.0	1.7	·	·
CCOc1cc(N2CCOCC2)c(OCC)cc1NC(=O)c1ccc(S(C)(=O)=O)cc1	-3.5	90.0*	1.5	-0.7	22.3	5.5	105.7
CCc1ccc2c(CN(C)Cc3ccccc3OC)cc(=O)oc2c1	-5.2	4.0	2.1	0.4	-1.2	·	·
CCc1ccc(NC(=O)CNC(=O)c2nn(-c3ccc(OC)cc3)c(=O)c3ccccc23)cc1	-2.8	3.0	2.8	1.9	5.4	·	·
CCN(CC)CCN(CC)Cc1ccccc1Br	0.1	99.0*	3.6	4.0	1.1	2.0	100.6
CSc1ccccc1NC(=O)c1ccc(N2CCCC2=O)cc1	-1.5	2.0	-8.1	3.0	1.9	·	·
COc1ccc(/C=C/c2c(-c3ccc(OC)cc3)sc3cc(OC)c(OC)cc23)cc1	9.5	0.0	0.6	-12.5	0.8	·	·
O=C(O)c1cccc(-c2ccc(/C=c3/sc4nc5ccccc5n4c3=O)o2)c1	5.7	50.0*	15.1	-1.3	-34.6	11.7	96.6
COc1ccccc1NC(=O)NC1(C(=O)N2CCCCCC2)CCCCC1	4.2	95.0*	3.8	-1.7	-2.6	-2.5	94.5
COCCN(C(=O)c1cc(-c2ccccc2Cl)nc2ccccc12)c1c(N)n(CC(C)C)c(=O)[nH]c1=O	4.4	·	-2.4	5.5	-4.7	·	·
O=C(CSc1ccccc1)Nc1ccc(-c2nc3ccccc3[nH]2)cc1	-0.8	100.0*	-9.2	-3.0	1.5	·	·	GRK2 confirm 2=11.5;FAM quench SP=101.0
N#C/C(C(=O)N1CCCCC1)=C1/N=C(NC(=O)c2ccc(F)cc2)c2ccccc21	10.0	3.0	4.8	-3.1	0.2	·	·
CCC(CC)c1nnc(NC(=O)CS(=O)(=O)c2ccccc2)s1	-1.7	1.0	-2.8	-7.3	-6.3	·	·
CC(=O)Nc1ccc(C(=O)OCCc2ccccc2)cc1	0.5	0.0	6.1	0.9	0.5	·	·
COCCNC(=O)c1c[nH]c2ccc(S(=O)(=O)Nc3ccc(F)cc3F)cc2c1=O	-5.6	91.0*	-5.7	-8.6	0.0	6.9	98.9
Cc1ccc(C(=O)Nn2cnnc2)cc1[N+](=O)[O-]	-0.1	47.0*	-2.0	2.9	0.8	0.4	101.2
CCCCOC(=O)CCCN1C(=O)/C(=C2\SC(=S)N(CCCC(=O)OCCCC)C2=O)SC1=S	9.7	1.0	9.5	0.3	1.4	·	·
COc1ccccc1N1CCN(C(=O)CN(C2CCCCC2)S(C)(=O)=O)CC1	-6.4	47.0*	0.9	0.3	-0.7	0.7	97.7
COc1ccc(CC(C)N2CCN(Cc3ccccc3)CC2)cc1OC (centres undefined)	-5.0	2.0	-6.0	-4.4	-0.1	·	·
CCOc1ccccc1C1C(C#N)=C(N)Oc2cc(N)ccc21 (centres undefined)	7.3	97.0*	1.7	5.8	-25.5	-1.6	102.9
SMILES	NadD block	GRK2 inh	Beta2AR agonist	ABHD5-PLIN5 inh	SENP1 FRET inh	GRK2 CP1	Aptamer quench SP	others
CC1(C)CC(=O)C2=C(C1)c1c(ccc3ccccc13)NC2c1ccc(C(=O)O)cc1 (centres undefined)	-4.5	2.0	1.5	1.4	-74.6	·	·
O=C1[C@@H]2Cc3c([nH]c4ccccc34)C(c3ccccc3)N2C(=O)CN1C1CCN(Cc2ccccc2)CC1 (some centres undefined)	13.4	0.0	41.1	-7.4	-18.8	-1.7	111.9
Cc1ccc(NC(=O)CC2S/C(=N/N=C/c3ccco3)NC2=O)cc1Cl (centres undefined)	10.3	0.0	-13.0	1.2	1.2	·	·
CCN(CC)S(=O)(=O)c1ccc(C(=O)OC2CCCCC2CN(C)C)cc1 (centres undefined)	-6.1	70.0*	0.2	3.7	0.4	-2.6	98.6
COC(=O)c1ccc(CS(=O)(=O)c2ccccc2C)o1	-5.8	4.0	2.2	-2.2	1.9	·	·	GRK2 confirm 2=-2.1;FAM quench SP=101.0
Nc1c(C(=O)NCCc2ccccc2)nnn1Cc1ccc(Br)cc1F	-6.0	50.0*	-6.2	-5.0	1.2	-6.6	102.6
Cc1ccc(S(=O)(=O)c2nc(S(C)(=O)=O)sc2N2CCC3(CC2)OCCO3)cc1	2.1	52.0*	-0.3	-1.5	2.0	·	·	GRK2 confirm 2=-0.9;FAM quench SP=100.0
Nc1c(C(=O)CSc2nncn2-c2ccccc2)c(=O)[nH]c(=O)n1C1CC1	4.6	61.0*	25.1	5.2	3.9	-0.9	94.8
COCCNC(=O)c1c[nH]c2ccc(S(=O)(=O)Nc3ccccc3F)cc2c1=O	-5.8	70.0*	-5.5	-1.6	-1.8	6.5	100.1
O=C(Nc1ccc(Cl)cn1)c1ccc(-c2cc(Cl)ccc2Cl)o1	4.4	42.0*	3.9	2.2	0.4	·	·	GRK2 confirm 2=-25.5;FAM quench SP=100.0
COc1cc(OC)cc(C(=O)Nc2ncn[nH]2)c1	-3.8	77.0*	-1.1	2.8	0.1	-5.3	100.8
COC(=O)NCc1ccc(S(=O)(=O)N2CCOCC2)cc1	8.1	72.0*	0.2	-1.7	0.8	1.6	95.1
O=C1OCc2ccc(NC(=O)c3sccc3Cl)cc21	-2.4	73.0*	-10.0	-5.4	1.0	-0.8	100.8
COc1ccccc1Cn1c(=S)[nH]c2cc(C(=O)N3CC(C)CC(C)C3)ccc2c1=O (centres undefined)	8.1	·	·	2.8	2.3	·	·
CCN1C(=O)c2cccc3c(NC(=O)c4ccccc4)ccc1c23	0.3	0.0	-16.8	-0.2	21.7	·	·
